# Measurements from ChEMBL document CHEMBL1142492 (J Med Chem, 2008).
# Key:
# [1] = biological target: Serine/threonine-protein kinase PAK 4 (Homo sapiens) (UniProt O96013); experiment: Inhibition of PAK4 at 3 uM
# [2] = biological target: Dual specificity protein kinase CLK3 (Homo sapiens) (UniProt P49761); experiment: Inhibition of CLK3 at 3 uM
# [3] = biological target: Serine/threonine-protein kinase D1 (Homo sapiens) (UniProt Q15139); experiment: Inhibition of PRKD1 at 3 uM
# [4] = biological target: Casein kinase I isoform gamma-1 (Homo sapiens) (UniProt Q9HCP0); experiment: Inhibition of CSNK1G1 at 3 uM
# [5] = biological target: Angiopoietin-1 receptor (Homo sapiens) (UniProt Q02763); experiment: Inhibition of TIE2 at 3 uM
# [6] = biological target: Endothelin receptor type B (Homo sapiens) (UniProt P24530); experiment: Inhibition of human endothelin ETB receptor at 3 uM
# Procedure, shortened: (§1)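 Counter-screen binding/enzyme panel at single 3 μM, n=2; results as percent inhibition. Species per target as listed (rat NMDA, GABAA sites; human receptors, transporters; rabbit ACE).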
# [7] = test system: Proto-oncogene tyrosine-protein kinase receptor Ret (Homo sapiens), P07949 [V804L]; experiment: Inhibition of RET V804L mutant at 3 uM
# [8] = biological target: T1, Epidermal growth factor receptor (Homo sapiens) (UniProt P04626+P00533+Q15303+P21860); experiment: Inhibition of EGFR S752-I759del mutant at 3 uM; assay type: protein assay
# Procedure, shortened: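 Single-concentration kinase panel scoring: each value is the percentage of enzyme activity remaining relative to a DMSO-only control. An activity statistically indistinct from DMSO control was scored "no hit".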
# [9] = biological target: Sodium-dependent serotonin transporter (Homo sapiens) (UniProt P31645); experiment: Inhibition of human SERT at 3 uM
# [10] = Inhibition of myosin light chain bisphosphorylation in rat A7r5 cells after 1 hr
# [11] = biological target: Serine/threonine-protein kinase PAK 6 (Homo sapiens) (UniProt Q9NQU5); experiment: Inhibition of PAK6 at 3 uM
# Sequence of Serine/threonine-protein kinase PAK 6 (Homo sapiens) (Q9NQU5 whole entry, looked up): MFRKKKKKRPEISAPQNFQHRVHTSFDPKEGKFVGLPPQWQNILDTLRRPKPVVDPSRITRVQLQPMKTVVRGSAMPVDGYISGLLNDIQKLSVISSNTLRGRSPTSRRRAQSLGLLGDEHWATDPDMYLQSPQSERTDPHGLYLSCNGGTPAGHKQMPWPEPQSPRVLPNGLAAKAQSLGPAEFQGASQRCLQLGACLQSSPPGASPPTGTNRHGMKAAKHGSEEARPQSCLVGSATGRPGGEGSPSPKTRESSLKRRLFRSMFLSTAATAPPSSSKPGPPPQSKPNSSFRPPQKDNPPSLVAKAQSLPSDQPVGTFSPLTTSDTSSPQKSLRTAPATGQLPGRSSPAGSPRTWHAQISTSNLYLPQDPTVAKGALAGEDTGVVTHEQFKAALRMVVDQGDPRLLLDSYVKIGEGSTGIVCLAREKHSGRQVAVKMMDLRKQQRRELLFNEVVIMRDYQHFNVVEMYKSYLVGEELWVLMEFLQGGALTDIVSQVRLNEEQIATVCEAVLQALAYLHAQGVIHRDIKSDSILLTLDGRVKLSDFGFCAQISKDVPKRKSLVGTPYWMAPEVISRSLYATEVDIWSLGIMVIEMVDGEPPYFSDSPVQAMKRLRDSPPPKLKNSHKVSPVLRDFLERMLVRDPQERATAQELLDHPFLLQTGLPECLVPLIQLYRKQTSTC
# [12] = biological target: Serine/threonine-protein kinase N2 (Homo sapiens) (UniProt Q16513); experiment: Inhibition of PKN2 at 3 uM
# [13] = biological target: Adenosine receptor A1 (Homo sapiens) (UniProt P30542); experiment: Inhibition of human adenosine A1 receptor at 3 uM; procedure, shortened: as §1
# [14] = biological target: Muscarinic acetylcholine receptor M2 (Homo sapiens) (UniProt P08172); experiment: Inhibition of human muscarinic M2 receptor at 3 uM; procedure, shortened: as §1
# Sequence of Muscarinic acetylcholine receptor M2 (Homo sapiens) (P08172 whole entry): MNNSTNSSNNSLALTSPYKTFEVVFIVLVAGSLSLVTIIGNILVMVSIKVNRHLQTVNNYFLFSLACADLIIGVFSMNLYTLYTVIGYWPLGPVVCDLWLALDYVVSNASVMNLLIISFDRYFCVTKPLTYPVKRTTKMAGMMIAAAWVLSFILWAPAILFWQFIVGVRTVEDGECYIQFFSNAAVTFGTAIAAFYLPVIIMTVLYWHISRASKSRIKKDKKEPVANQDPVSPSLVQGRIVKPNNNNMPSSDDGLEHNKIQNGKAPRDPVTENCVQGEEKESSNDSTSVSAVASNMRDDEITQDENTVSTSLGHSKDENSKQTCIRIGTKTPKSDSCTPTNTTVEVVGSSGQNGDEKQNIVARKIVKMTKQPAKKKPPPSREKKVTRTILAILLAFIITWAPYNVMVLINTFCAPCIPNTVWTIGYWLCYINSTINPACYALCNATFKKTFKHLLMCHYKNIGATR
# [15] = biological target: Mitogen-activated protein kinase kinase kinase 3 (Homo sapiens) (UniProt Q99759); experiment: Inhibition of MAP3K3 at 3 uM
# Sequence of Mitogen-activated protein kinase kinase kinase 3 (Homo sapiens) (Q99759 whole entry): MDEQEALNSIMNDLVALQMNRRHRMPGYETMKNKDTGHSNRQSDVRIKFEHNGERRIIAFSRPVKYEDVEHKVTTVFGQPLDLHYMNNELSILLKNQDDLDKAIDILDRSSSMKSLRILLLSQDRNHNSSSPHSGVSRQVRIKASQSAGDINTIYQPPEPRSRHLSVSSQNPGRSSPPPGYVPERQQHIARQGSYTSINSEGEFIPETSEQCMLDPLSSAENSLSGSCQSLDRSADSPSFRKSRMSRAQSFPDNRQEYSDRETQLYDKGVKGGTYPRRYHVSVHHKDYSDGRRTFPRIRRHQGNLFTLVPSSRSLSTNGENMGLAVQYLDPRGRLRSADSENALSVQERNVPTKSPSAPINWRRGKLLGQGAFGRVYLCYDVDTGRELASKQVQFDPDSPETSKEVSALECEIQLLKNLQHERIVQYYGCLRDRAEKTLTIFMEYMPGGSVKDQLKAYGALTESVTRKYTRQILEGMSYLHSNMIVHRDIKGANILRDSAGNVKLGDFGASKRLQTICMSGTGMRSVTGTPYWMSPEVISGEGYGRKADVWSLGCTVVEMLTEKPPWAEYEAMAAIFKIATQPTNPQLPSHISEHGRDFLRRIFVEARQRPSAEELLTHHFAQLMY
# [16] = organism: Rattus norvegicus; conditions: 3 uM
# [17] = biological target: Myotonin-protein kinase (Homo sapiens) (UniProt Q09013); experiment: Inhibition of DMPK at 3 uM
# [18] = biological target: Serine/threonine-protein kinase Nek1 (Homo sapiens) (UniProt Q96PY6); experiment: Inhibition of NEK1 at 3 uM
# [19] = biological target: T2, CYP1A2 (Homo sapiens, UniProt P05177); experiment: Inhibition of human CYP1A2 at 10 uM; assay type: ADME
# T2 sequence (P05177 whole entry): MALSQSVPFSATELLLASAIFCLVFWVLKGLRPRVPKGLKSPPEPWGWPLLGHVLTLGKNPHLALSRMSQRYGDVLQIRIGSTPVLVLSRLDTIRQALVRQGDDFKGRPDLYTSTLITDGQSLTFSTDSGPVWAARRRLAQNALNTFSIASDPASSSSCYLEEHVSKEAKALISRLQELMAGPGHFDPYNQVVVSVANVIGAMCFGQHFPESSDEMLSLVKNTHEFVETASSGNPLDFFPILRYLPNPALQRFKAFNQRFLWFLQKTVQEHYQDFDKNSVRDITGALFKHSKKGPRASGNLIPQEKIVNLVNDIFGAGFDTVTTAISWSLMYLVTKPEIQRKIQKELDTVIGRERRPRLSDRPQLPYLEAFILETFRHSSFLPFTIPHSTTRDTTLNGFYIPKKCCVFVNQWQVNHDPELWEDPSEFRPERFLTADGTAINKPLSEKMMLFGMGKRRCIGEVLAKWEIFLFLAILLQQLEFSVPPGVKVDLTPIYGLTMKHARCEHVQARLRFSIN
# [20] = biological target: Tyrosine-protein kinase Mer (Homo sapiens) (UniProt Q12866); experiment: Inhibition of MERTK at 3 uM
# [21] = biological target: Casein kinase I isoform gamma-2 (Homo sapiens) (UniProt P78368); experiment: Inhibition of CSNK1G2 at 3 uM
# [22] = biological target: Cyclin-dependent kinase 14 (Homo sapiens) (UniProt O94921); experiment: Inhibition of PFTK1 at 3 uM
# Sequence of Cyclin-dependent kinase 14 (Homo sapiens) (O94921 whole entry, canonical isoform): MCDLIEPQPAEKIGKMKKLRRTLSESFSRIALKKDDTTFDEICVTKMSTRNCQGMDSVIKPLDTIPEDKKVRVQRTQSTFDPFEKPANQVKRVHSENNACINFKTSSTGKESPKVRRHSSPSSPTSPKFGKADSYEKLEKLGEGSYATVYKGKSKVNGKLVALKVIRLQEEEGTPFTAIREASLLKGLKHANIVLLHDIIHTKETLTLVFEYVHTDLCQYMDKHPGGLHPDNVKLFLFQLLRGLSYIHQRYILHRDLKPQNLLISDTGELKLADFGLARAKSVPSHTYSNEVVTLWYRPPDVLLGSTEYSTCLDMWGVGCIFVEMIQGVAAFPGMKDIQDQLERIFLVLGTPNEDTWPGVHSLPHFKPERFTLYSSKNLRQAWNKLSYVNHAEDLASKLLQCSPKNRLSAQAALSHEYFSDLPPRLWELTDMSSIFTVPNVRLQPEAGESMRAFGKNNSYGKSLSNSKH
# [23] = biological target: Phosphorylase b kinase gamma catalytic chain, liver/testis isoform (Homo sapiens) (UniProt P15735); experiment: Inhibition of PHKG2 at 3 uM
# [24] = biological target: cGMP-dependent protein kinase 1 (Homo sapiens) (UniProt Q13976); experiment: Inhibition of PRKG1 at 3 uM
# [25] = biological target: Cysteinyl leukotriene receptor 1 (Homo sapiens) (UniProt Q9Y271); experiment: Inhibition of human CysLT1 receptor at 3 uM
# [26] = biological target: Mitogen-activated protein kinase kinase kinase 9 (Homo sapiens) (UniProt P80192); experiment: Inhibition of MLK1 at 3 uM
# [27] = biological target: Endothelin-1 receptor (Homo sapiens) (UniProt P25101); experiment: Inhibition of human endothelin ETA receptor at 3 uM; procedure, shortened: as §1
# [28] = biological target: Serine/threonine-protein kinase 3 (Homo sapiens) (UniProt Q13188); experiment: Inhibition of MST2 at 3 uM
# Sequence of Serine/threonine-protein kinase 3 (Homo sapiens) (Q13188 whole entry): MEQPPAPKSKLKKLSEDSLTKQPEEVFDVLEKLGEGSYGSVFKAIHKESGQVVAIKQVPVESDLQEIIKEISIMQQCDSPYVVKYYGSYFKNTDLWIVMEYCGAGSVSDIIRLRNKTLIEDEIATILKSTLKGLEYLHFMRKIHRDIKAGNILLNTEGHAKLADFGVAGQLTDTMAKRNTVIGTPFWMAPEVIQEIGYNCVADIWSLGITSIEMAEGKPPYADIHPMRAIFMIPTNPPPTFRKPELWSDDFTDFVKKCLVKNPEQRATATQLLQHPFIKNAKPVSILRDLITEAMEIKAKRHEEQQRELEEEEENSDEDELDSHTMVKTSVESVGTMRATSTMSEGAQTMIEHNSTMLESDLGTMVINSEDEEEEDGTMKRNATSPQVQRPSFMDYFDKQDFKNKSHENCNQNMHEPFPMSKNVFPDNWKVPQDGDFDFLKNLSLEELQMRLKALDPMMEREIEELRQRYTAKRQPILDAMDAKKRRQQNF
# [29] = biological target: Beta-1 adrenergic receptor (Homo sapiens) (UniProt P08588); experiment: Inhibition of human adrenergic beta-1 receptor at 3 uM; procedure, shortened: as §1
# [30] = biological target: Activin receptor type-2B (Homo sapiens) (UniProt Q13705); experiment: Inhibition of ACVR2B at 3 uM
# [31] = biological target: Dual specificity tyrosine-phosphorylation-regulated kinase 1B (Homo sapiens) (UniProt Q9Y463); experiment: Inhibition of DYRK1B at 3 uM
# [32] = biological target: Aurora kinase C (Homo sapiens) (UniProt Q9UQB9); experiment: Inhibition of AURKC at 3 uM
# [33] = biological target: RAF proto-oncogene serine/threonine-protein kinase (Homo sapiens) (UniProt P04049); experiment: Inhibition of RAF1 at 3 uM
# Sequence of RAF proto-oncogene serine/threonine-protein kinase (Homo sapiens) (P04049 whole entry): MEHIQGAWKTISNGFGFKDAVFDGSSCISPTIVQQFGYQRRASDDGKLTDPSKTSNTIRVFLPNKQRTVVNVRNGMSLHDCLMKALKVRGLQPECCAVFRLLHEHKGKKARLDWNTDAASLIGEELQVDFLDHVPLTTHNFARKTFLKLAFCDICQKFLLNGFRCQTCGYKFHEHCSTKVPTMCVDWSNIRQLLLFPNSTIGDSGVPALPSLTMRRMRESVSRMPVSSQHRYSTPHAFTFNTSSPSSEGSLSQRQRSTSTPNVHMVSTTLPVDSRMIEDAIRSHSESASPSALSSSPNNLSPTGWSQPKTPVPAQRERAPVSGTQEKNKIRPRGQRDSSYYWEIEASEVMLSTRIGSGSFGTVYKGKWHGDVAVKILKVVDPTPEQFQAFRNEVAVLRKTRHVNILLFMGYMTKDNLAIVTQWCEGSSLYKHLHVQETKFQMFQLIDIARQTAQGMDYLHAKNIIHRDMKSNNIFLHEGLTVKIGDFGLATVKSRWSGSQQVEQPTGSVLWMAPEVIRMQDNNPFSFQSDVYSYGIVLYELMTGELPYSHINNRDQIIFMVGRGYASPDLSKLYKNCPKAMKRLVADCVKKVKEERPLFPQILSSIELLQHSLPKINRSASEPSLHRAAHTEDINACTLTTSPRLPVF
# [34] = biological target: T1, Epidermal growth factor receptor (Homo sapiens); experiment: Inhibition of EGFR E746-A750del mutant at 3 uM; assay type: protein assay
# [35] = biological target: Serine/threonine-protein kinase 16 (Homo sapiens) (UniProt O75716); experiment: Inhibition of STK16 at 3 uM
# [36] = biological target: Androgen receptor (Rattus norvegicus) (UniProt P15207); experiment: Inhibition of rat androgen receptor at 3 uM
# [37] = test system: Mast/stem cell growth factor receptor Kit (Homo sapiens), P10721 [D816V]; experiment: Inhibition of KIT D816V mutant at 3 uM
# Sequence of Mast/stem cell growth factor receptor Kit (Homo sapiens), P10721 [D816V] (P10721 whole entry D816V): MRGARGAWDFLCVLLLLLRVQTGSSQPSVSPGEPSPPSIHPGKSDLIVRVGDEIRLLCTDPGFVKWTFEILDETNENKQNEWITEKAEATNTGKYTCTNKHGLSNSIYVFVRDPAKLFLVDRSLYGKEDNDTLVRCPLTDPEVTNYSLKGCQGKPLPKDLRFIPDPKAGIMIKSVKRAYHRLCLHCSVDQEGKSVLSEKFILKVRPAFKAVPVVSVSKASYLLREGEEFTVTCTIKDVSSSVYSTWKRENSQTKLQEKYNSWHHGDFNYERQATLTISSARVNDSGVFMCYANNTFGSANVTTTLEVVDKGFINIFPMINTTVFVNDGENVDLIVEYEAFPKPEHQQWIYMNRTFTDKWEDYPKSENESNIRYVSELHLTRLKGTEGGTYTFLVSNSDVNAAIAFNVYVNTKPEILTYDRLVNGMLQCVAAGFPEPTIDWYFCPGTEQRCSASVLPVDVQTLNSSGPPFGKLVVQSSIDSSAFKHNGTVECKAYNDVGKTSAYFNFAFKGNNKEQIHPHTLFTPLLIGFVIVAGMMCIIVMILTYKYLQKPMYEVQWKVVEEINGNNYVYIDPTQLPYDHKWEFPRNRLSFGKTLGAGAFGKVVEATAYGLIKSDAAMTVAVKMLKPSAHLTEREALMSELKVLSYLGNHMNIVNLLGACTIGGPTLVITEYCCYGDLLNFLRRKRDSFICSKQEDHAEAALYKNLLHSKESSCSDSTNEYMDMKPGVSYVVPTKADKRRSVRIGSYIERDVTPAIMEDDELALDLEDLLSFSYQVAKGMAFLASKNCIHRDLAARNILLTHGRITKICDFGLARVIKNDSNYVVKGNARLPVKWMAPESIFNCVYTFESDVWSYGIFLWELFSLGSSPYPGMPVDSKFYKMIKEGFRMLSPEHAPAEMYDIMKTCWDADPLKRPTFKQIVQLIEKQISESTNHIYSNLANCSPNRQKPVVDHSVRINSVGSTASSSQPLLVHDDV
# [38] = biological target: Adenosine receptor A3 (Homo sapiens) (UniProt P0DMS8); experiment: Inhibition of human adenosine A3 receptor at 3 uM; procedure, shortened: as §1
# [39] = biological target: Pyroglutamylated RF-amide peptide receptor (Homo sapiens) (UniProt Q96P65); experiment: Inhibition of human GPR103 at 3 uM; procedure, shortened: as §1
# Sequence of Dual specificity protein kinase CLK3 (Homo sapiens) (P49761 whole entry, looked up): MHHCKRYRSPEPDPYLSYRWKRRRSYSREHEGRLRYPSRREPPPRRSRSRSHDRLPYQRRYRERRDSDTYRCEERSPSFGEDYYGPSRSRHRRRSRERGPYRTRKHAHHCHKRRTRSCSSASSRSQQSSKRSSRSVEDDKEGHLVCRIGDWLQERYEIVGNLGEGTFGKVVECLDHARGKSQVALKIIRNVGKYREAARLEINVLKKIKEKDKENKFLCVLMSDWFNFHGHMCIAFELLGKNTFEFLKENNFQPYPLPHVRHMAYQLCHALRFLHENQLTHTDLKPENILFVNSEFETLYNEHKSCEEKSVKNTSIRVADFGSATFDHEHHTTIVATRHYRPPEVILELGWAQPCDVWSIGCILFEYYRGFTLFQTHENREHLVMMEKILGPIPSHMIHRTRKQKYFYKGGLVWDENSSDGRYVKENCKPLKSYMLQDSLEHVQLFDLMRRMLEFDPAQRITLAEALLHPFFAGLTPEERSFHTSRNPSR
smiles,measurement,setting,value
CN(C)CCOc1cc(-c2cn[nH]c2)ccc1NC(=O)C1COc2ccccc2O1 (centres undefined) [SR-3677],inhibition,[1],< 10%
same,inhibition,[2],< 10%
same,inhibition,[3],< 10%
same,inhibition,[4],< 10%
same,inhibition,[5],< 10%
same,inhibition,[6],-1%
same,inhibition,[7],< 10%
same,inhibition,[8],< 10%
same,inhibition,[9],3%
same,IC50,[10],3.5 nM
same,inhibition,[11],< 10%
same,inhibition,[12],< 10%
same,inhibition,[13],-4%
same,inhibition,[14],4%
same,inhibition,[15],< 10%
same,inhibition,[16],14%
same,inhibition,[17],< 10%
same,inhibition,[18],< 10%
same,inhibition at 10 µM,[19],46%
same,inhibition,[20],< 10%
same,inhibition,[21],< 10%
same,inhibition,[22],< 10%
same,inhibition,[23],< 10%
same,inhibition,[24],< 10%
same,inhibition,[25],0%
same,inhibition,[26],< 10%
same,inhibition,[27],1%
same,inhibition,[28],< 10%
same,inhibition,[29],43%
same,inhibition,[30],< 10%
same,inhibition,[31],< 10%
same,inhibition,[32],< 10%
same,inhibition,[33],< 10%
same,inhibition,[34],< 10%
same,inhibition,[35],< 10%
same,inhibition,[36],10%
same,inhibition,[37],< 10%
same,inhibition,[38],-4%
same,inhibition,[39],25%
